Consider 56 compounds from PubChem BioAssay AID624466 (The Scripps Research Institute Molecular Screening Center, 2012).

Hit rate of the full screen: of about 360,000 compounds, about 5,400 (1.5%) were called active.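 Rule for the calls: active = inhibition above a per-plate cutoff, the mean inhibition of test compounds on that plate plus 3 SD (cut at about 49% in these data); inactive = the rest.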 Only a selection was taken, and actives are over-represented in it overall.

The target in this assay is Trace amine-associated receptor 1 (Homo sapiens) (UniProt Q96RJ0). As to the kind of experiment: human TAAR1 antagonists, primary screen, Fluo-8 calcium fluorescence, CHO RD-HGA16 cells (AID 624466).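 Note: 0% = DMSO plus EC80 beta-PEA response and 100% = DMSO alone without agonist.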 Conditions: CHO RD-HGA16 TAAR1, Fluo-8 calcium fluorescence, antagonist; at 3 µM; active compounds read high. The method, boiled down: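 Assay system: CHO-derived RD-HGA16 cells stably expressing human TAAR1 plus Gα16. Timing: 140 s kinetic read after compound, 140 s after agonist. Technique: kinetic Fluo-8 calcium fluorescence measurement. Measure: % inhibition of agonist calcium response.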
Sequence of Trace amine-associated receptor 1 (Homo sapiens) (Q96RJ0 whole entry, looked up): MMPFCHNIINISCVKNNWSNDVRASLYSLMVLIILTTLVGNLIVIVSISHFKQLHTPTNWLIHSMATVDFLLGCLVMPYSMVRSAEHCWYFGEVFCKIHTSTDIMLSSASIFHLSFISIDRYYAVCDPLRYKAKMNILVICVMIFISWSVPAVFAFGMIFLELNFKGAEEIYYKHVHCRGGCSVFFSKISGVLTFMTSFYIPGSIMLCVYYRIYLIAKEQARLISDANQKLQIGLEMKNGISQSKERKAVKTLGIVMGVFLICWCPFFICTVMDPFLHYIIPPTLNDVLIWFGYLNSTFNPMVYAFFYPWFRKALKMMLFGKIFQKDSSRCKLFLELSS
As to `CCCCCCCC[n+]1cccc(C(=O)N2c3c(nc(N)[nH]c3=O)NC(C)C2C)c1` (stereo unspecified), the inhibition is -7.7% (inactive). As for `S=c1nc2ccccc2c2nc(-c3cccnc3)[nH]n12`, the inhibition is 5.39% (inactive).

Take `Nc1nonc1-n1nnc(C(=O)N/N=C/c2cc(Br)ccc2O)c1CSC1=NCCS1`: the inhibition is 18.1% (inactive).

As for `O=C(NNC(=S)NCc1ccccc1)c1ccc(OC(F)F)cc1`, the inhibition is -12.5% (inactive). The same measure for `COCCn1c(C)cc(C(=O)CSc2nnc(C3CC3)n2C2CC2)c1C`: 10.2% (inactive).

As for `COc1ccc(NC(=O)c2cc(-c3cc(OC)c(OC)c(OC)c3)nc3ccccc23)c(OC)c1`, the inhibition is 3.05% (inactive). As for `COc1ccc(NC(=O)CCS(=O)(=O)c2cc3c(cc2Cl)NC(=O)CO3)cc1OC`, the inhibition is -9.29% (inactive).

As to `COc1ccc(S(=O)(=O)Nc2ccc3c(c2)C(=O)N([C@H](C)CO)C[C@H](C)[C@@H](CN(C)C)OCCCC[C@H](C)O3)cc1`, the inhibition was -3.5% (inactive).

As to `COc1ccc(C(=O)Nc2ccc(C(=O)NCC3CCCO3)cc2)c(OC)c1OC` (stereo unspecified), the inhibition was -23% (inactive). As to `COc1ccc(CCNCc2c(-c3ccccc3)n(C)c3ccccc23)cc1`, the inhibition was 25% (inactive).

As to `Cc1ccc(C(=O)N2CC(=O)Nc3ccccc32)o1`, the inhibition is -3.59% (inactive).

Take `O=C(c1ccc(O)cc1)c1ccc(C(=O)O)c(C(=O)O)c1`: the inhibition was 17.8% (inactive). As for `Cc1ccc(SCC(=O)Nc2ccc3c(c2)OCCO3)cc1`, the inhibition was -11.4% (inactive). For the compound `Cc1cccc(NC(=S)NCCc2ccc(Cl)cc2)c1C`, the inhibition was -16.5% (inactive). As for `Cc1ccc(F)cc1S(=O)(=O)Nc1cccc(C(=O)N2CCCC(C(N)=O)C2)c1` (stereo unspecified), the inhibition is -13.3% (inactive). The same measure for `CN(C)C1CN(Cc2cn(Cc3ccccc3)nn2)S(=O)(=O)C1` (stereo unspecified): -30.8% (inactive). As for `CCOC(=O)N1CCC(=NNC(N)=O)CC1`, the inhibition was 5.25% (inactive). Regarding `COc1ccc(OC)c(Nc2nc3ccccc3n3cnnc23)c1`, the inhibition is -3.9% (inactive). `COC1(C2=NCCN2)COc2ccccc2O1` (stereo unspecified): the inhibition was -15.3% (inactive). Take `Cc1[nH]c2ccccc2c1CC(=O)Nc1ccc(Nc2cccnc2)c(-c2cccc(Cl)c2)c1`: the inhibition was -0.4% (inactive).

`O=C1c2ccccc2C(=O)N1CCC#Cc1ccc2cc(C3(O)CCCCC3)oc(=O)c2c1`: the inhibition was 75.1% (active). Consider `CCCc1cc(C(=O)Nc2ccc(C(=O)OC)cc2)cs1`, for which the inhibition was 50.5% (active). For the compound `CC(=O)Nc1cccc(OCC(=O)/C=C2\N(C)c3ccccc3C2(C)C)c1`, the inhibition was 32.4% (inactive). As for `CCOC(=O)Cn1c2c(n(-c3ccc(F)cc3)c1=O)C=C(c1ccccc1)[C@@H](C)C(C(=O)N(C)C1CCCCC1)=C2`, the inhibition was -25% (inactive).

For the compound `O=c1oc2ccccc2c(=O)c2ccccc12`, the inhibition is 3.02% (inactive). For `CC(=O)Nc1ccc(N2CCOCC2)c(C(=O)Nc2cccc(C)c2)c1` the value was -5.97% (inactive); for `COC(=O)c1cc(NC(=O)c2cc(C(C)(C)C)nn2Cc2cccc(C)c2)ccc1N1CCOCC1`, 50.4% (active). In the case of `COc1ccc(CN(C)C(=O)Cc2ccsc2)c(OC)c1OC`, the inhibition is -26.8% (inactive).

Consider `Cc1ccc(CNC(=O)CCS(=O)(=O)c2ccc3c(c2)CC(C)N3C(=O)C2CC2)o1` (stereo unspecified), for which the inhibition was -23.9% (inactive). For `COc1cccc(NC(=O)[C@H](Cc2c[nH]c3ccccc23)NC(=O)[C@@H]2Cc3ccccc3CN2)c1`, the inhibition was 49.5% (active).

`COc1ccccc1-c1ccc([C@@H]2C[C@H]3[C@H](CON3C)CN2S(=O)(=O)c2cc(Cl)cc(Cl)c2)cc1`: the inhibition was -24.5% (inactive). Regarding `COc1ccc(C(=O)Oc2ccc(-c3nnco3)cc2)cc1S(=O)(=O)N1CCOCC1`, the inhibition is 60.2% (active). For `CCOC(=O)c1sc(=NC(=O)c2ccc(Br)cc2)n(C)c1C` the value was -21.9% (inactive).

Take `CCC(=O)c1ccc(OCC(O)CN2CCN(c3cccc(C(F)(F)F)c3)CC2)cc1` (stereo unspecified): the inhibition is 19.9% (inactive). For `COc1ccccc1NS(=O)(=O)c1ccc(C(=O)N2CCN(c3ccccc3O)CC2)cc1` the value was 58.1% (active). On to `CCc1ccc(C2=CC(=O)CC(C)(C)C2=O)cc1`, for which the inhibition is -8.28% (inactive).

Take `Cn1nccc1/C=N\NC(=O)c1ccc(Cl)cc1`: the inhibition is -23% (inactive).

As for `CCOc1ccc(NC(=O)N(CC(C)C)CC(C)C)cc1`, the inhibition was -6.6% (inactive). On to `CC/C(=N/Nc1ccccc1)c1cnnc(SC)n1`, for which the inhibition is 74.9% (active). For `COc1ccc(CCNC(=O)c2ccccc2OCc2ccccc2)cc1` the value was -1.77% (inactive). In the case of `COc1ccccc1CCNS(=O)(=O)c1cn(C)nc1C`, the inhibition is -36.9% (inactive). For the compound `Nc1[nH]c(C(=O)c2ccccc2)c(-c2ccc(Cl)cc2Cl)c1C(=O)c1ccccc1`, the inhibition was -37.8% (inactive). For `O=C(NCCN1CCOCC1)c1ccc2c(c1)N(Cc1cccc(Cl)c1)C(=O)c1ccccc1S2(=O)=O`, the inhibition is -0.54% (inactive).

Consider `Cc1cccc(C)c1NC(=O)CNC(=O)C1CCCC1`, for which the inhibition is 100% (active). As to `CC1Cc2[nH][nH]c(=O)c2C(C2CCCC2)O1` (stereo unspecified), the inhibition was 2.81% (inactive). Regarding `CCOc1ccc(CNC(=O)CCC(=O)N2CCSc3ccccc32)cc1`, the inhibition was -0.53% (inactive). For `COC(=O)C1=C(C)N(Cc2ccc(C(F)(F)F)cc2)C(=NCc2ccc(C(F)(F)F)cc2)NC1c1cccc(Cl)c1` (stereo unspecified) the value was 12.3% (inactive); for `C[C@H](NC(=O)c1nc[nH]c1C(=O)NCC(=O)OC(C)(C)C)C(=O)OCc1ccccc1`, 60.9% (active). For `CC1(C)C(=O)Nc2ccccc2N1C(=O)COC(=O)Cn1cnc2ccccc2c1=O`, the inhibition is 12.5% (inactive). For `O=C(NNC(=O)c1ccccc1O)c1ccccc1O` the value was -13.5% (inactive); for `COC(=O)c1ccc2nc(-c3cccc(Br)c3)c(Cc3ccccc3C(F)(F)F)n2c1`, -12.6% (inactive). `O=C(Nc1ccccn1)C1CCN(S(=O)(=O)c2ccccc2)CC1`: the inhibition was 0.4% (inactive).

`C=CCC[C@H](Cc1ccc(F)cc1)C(=O)OC[C@@H](NC(=O)[C@@H](CC=C)CC(=O)N[C@H](CO)Cc1ccccc1)C(C)(C)C`: the inhibition was 37.2% (inactive). For `COc1cccc(N2CCN(C(=O)Nc3ccc4c(c3)NC(=O)CO4)CC2)c1` the value was 11.5% (inactive); for `Cc1c(CNCCc2ccccc2)c(C(=O)O)c(C)n1-c1ccccc1`, 65.9% (active); for `CCCCNc1cccc2c1S(=O)(=O)N[C@@H](C)CO2`, 4.47% (inactive).
